KCNQ1 inh – inhibitors of human KCNQ1 potassium channel; B-score at 10 µM; 310,000 tested, 1.3% active; CHO-K1 KCNQ1, FluxOR thallium flux fluorescence; hits give high values; P51787;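 active = compounds whose thallium flux B-score, printed positive for inhibition, exceeds three library SD while starting fluorescence stays within three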;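 note: channel opened by potassium depolarization with thallium stimulus after 20 min compound exposure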
hERG protect – hERG (human) protection from proarrhythmic block; activation (rescue from dofetilide block), less the hit threshold, % at 10 µM; AID 1511; 310,000 tested, 0.51% active; CHO-hERG, FluxOR thallium flux, dofetilide IC70 present;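 active = activation above the mean of controls blocked by dofetilide plus 5 SD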;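 note: thallium influx through hERG after potassium depolarization seen as dye fluorescence rise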
KCNK9 block – inhibitors of human KCNK9 two-pore domain potassium channel; B-score at 10 µM; Q9NPC2; 310,000 tested, 1.2% active; HEK293 KCNK9, FluxOR thallium flux fluorescence; hits give low values;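 active = ratio B-score over 3 SD below the library mean, with starting fluorescence within 5 SD of its mean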;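 note: negative B-score means less thallium flux so channel inhibition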
KCNQ1 pot – potentiators or activators of human KCNQ1 potassium channel. CHO-K1 KCNQ1, thallium flux FluxOR fluorescence; hits give high values. B-score at 10 µM. 310,000 tested, 0.35% active;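 active = fluorescence ratio B-score, a plate-corrected score, at least three library SD, with initial intensity B-score within 5 SD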
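assay system = CHO-K1 cells stably expressing KCNQ1 | medium = assay buffer, equal DMSO in all wells | timing = 37 °C overnight plating, 90-min dark dye load, 20-min compound pretreatment | measured by = kinetic FluxOR thallium fluorescence, 10-s 1-Hz baseline, 110-s post-stimulus read | measure = fluorescence change relative to baseline, converted to B score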
Kir21 inh – Kir2.1 (mouse) channel inhibition | B-score at 10 µM | 310,000 tested, 0.85% active | P35561 | HEK293-Kir2.1, FluxOR thallium flux fluorescence; hits give low values;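 active = fluorescence ratio B-score at or below minus 3 SD of library scores, with starting-brightness B-score within 2 SD, cut at about -4.2 in these data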;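 note: channel flux triggered by added potassium and thallium sulfate stimulus; B-score of peak minus minimum fluorescence over baseline after thallium stimulus; more negative B-score means stronger Kir2.1 block with less thallium influx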
KCNK3 inh – human KCNK3 channel inhibition, primary screen. O14649. CHO-KCNK3 thallium flux, FluxOR fluorescence; hits give low values. 340,000 tested, 0.84% active. B-score at 10 µM;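 active = B-score under library mean minus 4 SD, starting fluorescence ratio at most library mean plus 5 SD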;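 note: more negative B-score means stronger inhibition of thallium flux through KCNK3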
KCNQ1 inh valid – confirmation of human KCNQ1 potassium channel inhibitors; shares compounds with KCNQ1 inh; KCNQ1 cell line, FluxOR thallium flux fluorescence; inhibition, % at 10 µM; 1,600 tested, 93% active; AID 588353;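 active = primary screen active, with duplicate mean exceeding buffer control mean plus 3 SD of buffer wells, cut at about 28% in these data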
CHO Tl flux – activity in parental CHO cells lacking KCNQ1; shares compounds with KCNQ1 inh; parental CHO-K1, FluxOR thallium flux fluorescence ratio; hits give low values; zero means no signal rise above baseline; fluorescence ratio (Tl flux) at 10 µM; 1,600 tested, 21% active;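 active = mean of duplicate thallium-flux fluorescence ratios in parental host cells more than 5 SD below the buffer control mean, cut at about 0.38 in these data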;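 note: ratio is peak minus minimum fluorescence divided by baseline fluorescence; actives read low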
KCNQ1 ephys val – human KCNQ1 inhibition validated by electrophysiology | shares compounds with KCNQ1 inh | KCNQ1-CHO cells, automated patch clamp current | calls only at 10 µM | 490 tested, 20% active;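 active = KCNQ1 current drop exceeding 3 SD of negative control wells, seen in both duplicate runs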;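 note: steady state current during a 2 s step from -80 to +40 mV; negative values mean current inhibition and positive values mean potentiation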
KCNQ2 spec – selectivity of KCNQ1 inhibitors: inhibition of rat KCNQ2 channel. shares compounds with KCNQ1 inh. KCNQ2 cells, FluxOR thallium flux fluorescence. inhibition, % at 10 µM. 1,600 tested, 71% active. AID 651746;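 active = mean percent inhibition of the KCNQ2 thallium signal more than 5 SD above the buffer-only control wells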;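 note: KCNQ2 expressed in CHO cells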
KCNQ1 KCNE1 spec – human KCNQ1/KCNE1 inhibition in KCNQ1 specificity screen; shares compounds with KCNQ1 inh; KCNQ1/KCNE1 cells, FluxOR thallium flux fluorescence; inhibition, % at 10 µM; 1,600 tested, 77% active; AID 652147;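 active = mean percent inhibition of duplicate wells above the buffer-only control mean plus 3 SD of those controls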
Target sequence (P51787 whole entry, looked up): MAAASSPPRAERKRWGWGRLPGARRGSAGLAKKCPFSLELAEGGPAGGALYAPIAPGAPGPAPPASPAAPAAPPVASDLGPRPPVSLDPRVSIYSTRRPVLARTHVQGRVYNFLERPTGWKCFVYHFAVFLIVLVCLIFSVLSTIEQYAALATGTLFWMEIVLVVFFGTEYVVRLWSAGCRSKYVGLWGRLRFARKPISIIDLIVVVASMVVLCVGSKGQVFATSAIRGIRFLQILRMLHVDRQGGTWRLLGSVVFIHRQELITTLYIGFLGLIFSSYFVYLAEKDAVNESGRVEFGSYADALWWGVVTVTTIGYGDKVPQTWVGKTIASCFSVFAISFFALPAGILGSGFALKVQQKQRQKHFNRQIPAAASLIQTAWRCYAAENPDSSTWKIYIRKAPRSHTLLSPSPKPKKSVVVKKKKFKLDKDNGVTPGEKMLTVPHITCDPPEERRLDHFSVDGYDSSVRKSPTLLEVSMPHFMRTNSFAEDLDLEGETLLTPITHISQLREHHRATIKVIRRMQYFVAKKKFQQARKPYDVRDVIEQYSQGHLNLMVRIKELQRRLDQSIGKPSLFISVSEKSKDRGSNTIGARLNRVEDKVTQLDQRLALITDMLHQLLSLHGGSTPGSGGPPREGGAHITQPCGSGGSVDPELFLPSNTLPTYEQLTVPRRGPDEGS
Each line names hits and unclear results; the compound was inactive in the other large screens (follow-up assays come after a bar, where shown). Hits are enriched below; roughly 3.8% of the tested compounds scored in any of these assays.

Fc1cccc(Cl)c1CNc1ccc(N2CCCC2)cc1	KCNQ1 inh 6 | KCNQ1 inh valid inactive | CHO Tl flux inactive | KCNQ2 spec 72.3% | KCNQ1 KCNE1 spec 40.5%
COC(=O)c1ccccc1NC(=S)NC(=O)c1ccc2c(c1)OCO2	none
N#Cc1cc2c(nc1SCC1COc3ccccc3O1)CCC2 (stereo not drawn)	KCNQ1 inh 8 | KCNQ1 inh valid 106 | CHO Tl flux inactive | KCNQ2 spec 99% | KCNQ1 KCNE1 spec 124%
CC(C)C(NC(=O)c1ccc(Cl)cc1)C(=O)NCC1CCCO1 (stereo not drawn)	none
S=C(NCCc1ccc(Cl)cc1)NCc1ccccc1	KCNQ1 inh 10, Kir21 inh -7.3 | KCNQ1 inh valid 63 | CHO Tl flux inactive | KCNQ2 spec 74% | KCNQ1 KCNE1 spec 72%
CC1CCN(S(=O)(=O)c2ccc(NC(=O)c3cccs3)cc2)CC1	none
CN(C)S(=O)(=O)c1ccc(Cl)c(NC(=O)CN2C(=O)NC3(CCc4ccccc43)C2=O)c1 (stereo not drawn)	none (no result: KCNQ1 inh, hERG protect, KCNK9 block, KCNQ1 pot, Kir21 inh)
N#Cc1ccc(NC(=O)Nc2ccc(Cl)cc2)cc1	KCNQ1 inh 6 | KCNQ1 inh valid inactive | CHO Tl flux inactive | KCNQ2 spec inactive | KCNQ1 KCNE1 spec inactive
CC1CCCN(S(=O)(=O)c2ccc3[nH]c4c(c3c2)CCCC4)C1 (stereo not drawn)	KCNQ1 inh 12 | KCNQ1 inh valid 104.0 | CHO Tl flux inactive | KCNQ1 ephys val inactive | KCNQ2 spec 99.0% | KCNQ1 KCNE1 spec 130.5%
Cc1cc(=O)[nH]c(SCC(=O)NC2CCCCCC2)n1	none (no result: KCNQ1 inh, hERG protect, KCNK9 block, KCNQ1 pot, Kir21 inh)
Cc1nn(C)c(C)c1NC(=O)Nc1ccc(Cl)c(Cl)c1	KCNQ1 inh 6 | KCNQ1 inh valid 77 | CHO Tl flux inactive | KCNQ2 spec inactive | KCNQ1 KCNE1 spec 76%
CCCCN(CCCC)CC(O)CN(c1cc([N+](=O)[O-])ccc1OC)S(=O)(=O)c1ccccc1 (stereo not drawn)	none
CN1CCN(C2=Cc3ccc(Cl)cc3Sc3ccc(F)cc32)CC1	KCNQ1 inh 6 | KCNQ1 inh valid 173.0 | CHO Tl flux inactive | KCNQ1 ephys val inactive | KCNQ2 spec 116.0% | KCNQ1 KCNE1 spec 188.5%
O=C(c1c[nH]c2ccccc12)N1CCOCC1	none
CC(C)Cc1ccc(CN2CCCC(NC(=O)c3nn(C)c(=O)c4ccccc34)C2)cc1 (stereo not drawn)	none
CCn1ccc(C(=O)N2CCN(c3ncccn3)CC2)n1	none
CCOC(=O)C1CCN(C2=C(NS(=O)(=O)c3ccc(Cl)cc3)C(=O)c3ccccc3C2=O)CC1	KCNQ1 inh 6 | KCNQ1 inh valid 124 | CHO Tl flux 0.32 | KCNQ2 spec 135% | KCNQ1 KCNE1 spec 182%
CN(Cc1ccc(Cl)cc1Cl)C(=O)c1cccc(S(=O)(=O)N2CCN(c3ccccc3)CC2)c1	KCNQ1 inh 6 | KCNQ1 inh valid 92 | CHO Tl flux inactive | KCNQ1 ephys val inactive | KCNQ2 spec 90% | KCNQ1 KCNE1 spec 68%
COc1ccc(-c2nc3ccccc3nc2-c2ccc(OC)cc2)cc1	KCNQ1 inh 10 | KCNQ1 inh valid 88.5 | CHO Tl flux 0.338 | KCNQ2 spec 96.0% | KCNQ1 KCNE1 spec 115.0%
C[C@H](CO)N1C[C@H](C)[C@@H](CN(C)S(=O)(=O)c2ccc(F)cc2)Oc2c(NC(=O)CCC(F)(F)F)cccc2C1=O	none (no result: KCNQ1 inh, hERG protect, KCNK9 block, KCNQ1 pot, Kir21 inh)
COC(=O)Cc1c(C)c2ccc(OCC(=O)N3CCC(C)CC3)c(C)c2oc1=O	none
COc1ccc(-c2ccnc(SCC(=O)c3ccc(OC)c(OC)c3)n2)cc1	none
Cc1ccc(C(=O)NC2CCN(S(=O)(=O)c3ccc(F)cc3)CC2)cc1	none
O=C(Nc1cccc(-c2nc3ncccc3o2)c1)c1ccccc1	none
Cc1ccccc1S(=O)(=O)/N=C(/c1ccccc1)N1CCOCC1	none
CC1CCC(CC(=O)O)(C(=O)O)CC1 (stereo not drawn)	none (no result: KCNQ1 inh, hERG protect, KCNK9 block, KCNQ1 pot, Kir21 inh)
Nc1cc(Cl)ccc1C(=O)OCC(=O)NCc1cccs1	none (no result: KCNQ1 inh, hERG protect, KCNK9 block, KCNQ1 pot, Kir21 inh)
COc1ccc2oc(C(=O)N3CCN(C(c4ccccc4)c4ccccc4)CC3)c(C)c2c1	KCNQ1 inh 9 | KCNQ1 inh valid 93 | CHO Tl flux inactive | KCNQ1 ephys val active | KCNQ2 spec 101% | KCNQ1 KCNE1 spec 114%
CC1(C)CC(=O)C2=C(C1)N1C(=C(C#N)C2c2ccc(Cl)cc2)N=C(N)c2ccccc21 (stereo not drawn)	KCNQ1 inh 8 | KCNQ1 inh valid 74.5 | CHO Tl flux inactive | KCNQ2 spec 77.0% | KCNQ1 KCNE1 spec 70.5%
CCOC(=O)c1ccc(NS(=O)(=O)c2ccc3c(c2)NC(=O)CCS3)cc1	none
COc1ccc(NC(=O)C/C(C)=N/NC(=O)C(=O)NC2CCCCC2)c(OC)c1	none
CC1CCN(CC(O)COCCC23CC4CC(CC(C4)C2)C3)CC1 (stereo not drawn)	KCNQ1 inh 7 | KCNQ1 inh valid 72 | CHO Tl flux 0.38 | KCNQ2 spec 79% | KCNQ1 KCNE1 spec 76%
O=C1CSc2ccc(C(=O)Nc3cccc(S(=O)(=O)Nc4ccc(Br)cc4)c3)cc2N1	KCNQ1 inh 10 | KCNQ1 inh valid 138.0 | CHO Tl flux 0.331 | KCNQ2 spec 100.7% | KCNQ1 KCNE1 spec 188.0%
Clc1cc(Br)ccc1OCCCNCc1ccccc1	KCNQ1 inh 7, Kir21 inh -10 | KCNQ1 inh valid 68 | CHO Tl flux inactive | KCNQ2 spec 90% | KCNQ1 KCNE1 spec inactive
CCCCSc1nc(C)c(CC(=O)O)c(=O)[nH]1	KCNQ1 inh 10 | KCNQ1 inh valid 61.5 | CHO Tl flux inactive | KCNQ2 spec inactive | KCNQ1 KCNE1 spec 47.0%
CCOC(=O)N/N=C(/c1ccccc1)C1CCCCC1	none
O=C(Nc1ccc(S(=O)(=O)N2CCCCC2)cc1)C1CC(=O)N(c2ccccc2)C1 (stereo not drawn)	none
O=C(Nc1ccccn1)c1ccccc1	none (no result: KCNQ1 inh, hERG protect, KCNK9 block, KCNQ1 pot, Kir21 inh)
